The nature of assay [1]: S. cerevisiae growth inhibition in permissive medium (OD615), pilot counter-assay for S. cerevisiae lifespan shortening project, permissive growth control (AID 705;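 active = growth inhibition above 25% in both replicates, a cutoff set 3 SD above the mean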). The note with it: OD615, 24 h, at 10 µM, stronger effect = higher value. A digest of the protocol:
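System: S. cerevisiae with engineered DeaD lifespan system / Measured by: absorbance (optical density) at 615 nm / Read-out: reduction in yeast growth (OD615) / Times: 4 h cell pre-growth, 24 h exposure at 30 °C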

Assay [2] can be described thus: S. cerevisiae growth inhibition in restrictive medium, OD615, pilot screen, restrictive growth control, yeast lifespan reduction project (AID 706;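 active = growth inhibition above a set limit, 3 SD over mean compound inhibition, in both replicates, cut at about 43% in these data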;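 also: modified DeaD lifespan yeast strain shifted to restrictive glucose medium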). Particulars: OD615, 48 h, at 10 µM, stronger effect = higher value. The method in brief:
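System: Engineered S. cerevisiae DeaD strain | Buffer or medium: Glucose-based CSMM-D restrictive medium | Schedule: 4 h pre-incubation, 48 h exposure at 30 °C | Technique: Optical density at 615 nm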

Assay [3] is described as follows: doxorubicin toxicity protection in MRP-1 cells – H69AR cells, CellTiter-Glo, duplicate, MRP-1 activator project, pilot screen (AID 807;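 active = viability increase at or above a cutoff of the median across tested compounds plus 3 SD, cut at about 8.5% in these data, passing the limit was not always enough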;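 also: compound pretreatment 18-22 h then 72 h combined with doxorubicin; 0% = doxorubicin alone and 100% = vehicle without doxorubicin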). Particulars: H69AR viability with doxorubicin, CellTiter-Glo luminescence; at 10 µM; stronger effect = higher value. In general terms: In ATP-based viability assays light output follows the ATP content of the culture.
Assay [4] can be described thus: viability of HCT116 without oncogenic beta-catenin – human colon tumor cells, pilot screen (AID 823).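 Also: 0% = wells killed by 20 µM Hyamine and 100% = untreated DMSO cell wells.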 The note with it: HCT116 beta-catenin knockout viability, CellTiter-Glo, 60 h; at 10 µM; stronger effect = lower value.
Assay [5] in a line: viability of PTEN-null HCT116 cells – cell-based, HCT116 clonal line, CellTiter-Glo, pilot screen (AID 824;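 active = viability at or below 27.92% in each of two runs, the all-compound median minus 4 SD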;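 also: 0% = 20 µM Hyamine control and 100% = vehicle cell control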). Particulars: HCT116 PTEN-deleted viability, 60 h, at 10 µM, stronger effect = lower value.
Assay [6] is described as follows: RAM pathway blockade in budding yeast – dse1pr::URA3 reporter, 5-FOA selection, pilot screen (AID 869;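 active = inhibition over a set limit, the all-compound mean plus 3 SD, in both replicate runs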;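 also: 0% = DMSO wells with no growth and 100% = 10 µM 1-NA-PP1 with full growth; RAM network block rescues cells from 5-FOA so hits raise OD615 growth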). Particulars: S. cerevisiae dse1pr::URA3 5-FOA growth, OD615, 2 d; at 10 µM; stronger effect = higher value; strain carries analog-sensitive mutant Cbk1 kinase.
Assay [7] in a line: RAM signaling pathway blockade in yeast – S. cerevisiae, Pdr1DBD-CYC8 efflux-inhibited sensitized strain, primary screen (AID 1298;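 active = RAM network inhibition above 8.4% in each of two replicates, 3 SD over the compound average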;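 also: 0% = DMSO untreated cells without growth and 100% = 10 µM 1-NA-PP1 full growth; higher means more yeast growth rescued from 5-FOA killing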). Particulars: S. cerevisiae cbk1-as DSE1-URA3 strain, 5-FOA growth OD615, 2 d; at 50 µM; stronger effect = higher value.

Values without a mark were called inactive. Results filed as inconclusive are left out. Activity calls are given as the source filed them.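 The calls were made as follows, unless noted: active = cell viability at or below a set limit in both duplicate runs, the limit being the all-compound median minus 4 SD (cut at about 23% in these data, passing the limit was not always enough); inconclusive = no clear call, values can overlap the other calls; inactive = the rest.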

By viability is commonly meant a read-out of living cells in per cent, often relative to untreated cells. Broadly, the inhibition is the relative decrease from the control value, in per cent. Consider `Cc1cc2nc(SCCN3CCCC3)[nH]c2cc1C`, for which the values for the growth inhibition in assay [1] and in assay [2] were 7.63% and -8.07%, respectively. Besides, the viability increase in assay [3] was -4.4%. Also, the figures for the viability in assay [4] and in assay [5] were 83.1% and 89.1%, respectively. In assay [6], the inhibition is 3.22%. The RAM network inhibition in assay [7] is -0.81%.
For `COc1ccc(S(=O)(=O)N2CCCN(S(=O)(=O)c3ccc(OC)cc3C)CC2)c(C)c1`, the growth inhibition in assay [1] is -12.6%; in assay [2] it was -4.12%. In assay [3], the viability increase was -6.52%. For the same molecule, the results for the viability in assay [4] and in assay [5] were 87.2% and 84.7%, respectively. The inhibition in assay [6] is -0.105%. For the same molecule, in assay [7], the RAM network inhibition was 3.22%.
Turning to `CC(C)=C(NC(=O)c1ccccc1)C(=O)NCCCC(=O)O`, the growth inhibition in assay [1] was -7.54%; in assay [2], -18.8%. In assay [3], the viability increase is -0.03%. Moreover, the results for the viability in assay [4] and in assay [5] were 100% and 103%, respectively. Also, the inhibition in assay [6] is 1.5%. In assay [7], the RAM network inhibition is 2.34%.
On to `Cc1ccc(O)c(N=CC2=C(O)c3ccccc3C2=O)c1`, for which the growth inhibition in assay [1] was -0.76%; in assay [2], 5.53%. Besides, in assay [3], the viability increase was -3.88%. Moreover, the viability in assay [4] is 61.6%; in assay [5], 64.2%. Moreover, the inhibition in assay [6] is 1.85%. Further, the RAM network inhibition in assay [7] is 1.92%.
Take `O=C(C1CC1)N1CCc2cc(Br)cc(S(=O)(=O)N3CCN(c4ccccn4)CC3)c21`: the growth inhibition is -13.2% in assay [1] and -14.6% in assay [2]. In assay [3], the viability increase is -2.17%. For the same molecule, the viability was 91% in assay [4] and 91.5% in assay [5]. Besides, the inhibition in assay [6] is 1.29%. Besides, in assay [7], the RAM network inhibition is 5.52%.
Consider `CCOC(=O)C1=C(N)OC2=C(C(=O)CCC2)C1c1cccs1` (stereo unspecified), for which the growth inhibition in assay [1] was -0.655%; in assay [2] it was 5.78%. Moreover, the viability increase in assay [3] was 0.3%. Further, the viability in assay [4] was 108%; in assay [5], 104%. For the same molecule, in assay [6], the inhibition is 0.345%. The RAM network inhibition in assay [7] was 2.67%.
As for `O=C(CS(=O)(=O)c1cn(Cc2cccc(F)c2)c2ccccc12)N1CCOCC1`, the results for the growth inhibition in assay [1] and in assay [2] were -9.09% and -22%, respectively. Moreover, the viability increase in assay [3] is -3.47%. The viability in assay [4] is 91.1%; in assay [5], 88.8%. In addition, in assay [6], the inhibition is 2.82%. For the same molecule, the RAM network inhibition in assay [7] was 6%.
On to `Cn1c(NC(=O)C2CCCC2)cc(=O)n(C)c1=O`, for which the growth inhibition in assay [1] is 0.48%; in assay [2], -4.17%. Besides, the viability increase in assay [3] is -0.06%. Besides, the viability in assay [4] is 105%; in assay [5], 95.4%. The inhibition in assay [6] is 0.58%. The RAM network inhibition in assay [7] is -1.4%.
Take `O=C(c1ccccc1S(=O)(=O)NCc1ccccc1)N1CCCCC1`: the growth inhibition in assay [1] is -1.57%; in assay [2] it was -5.03%. In assay [3], the viability increase was -2.89%. Further, the viability in assay [4] is 98.6%; in assay [5], 91%. In assay [6], the inhibition was 1.01%. In addition, the RAM network inhibition in assay [7] was 1.68%.
`CC(C)(C)c1ccc(S(=O)(=O)N2CCN(CCC#N)CC2)cc1`: the growth inhibition in assay [1] was -8.29%; in assay [2] it was -2.35%. Further, the viability increase in assay [3] is -2.4%. In addition, the values for the viability in assay [4] and in assay [5] were 100% and 96.3%, respectively. Besides, the inhibition in assay [6] was 0.88%. In addition, the RAM network inhibition in assay [7] was 4.27%.
Regarding `CN1CCN(c2cc3c(c4c2[nH]c2ccccc24)C(=O)CC(C)(C)C3)CC1`, the growth inhibition is -15.3% in assay [1] and 4.61% in assay [2]. Moreover, in assay [3], the viability increase was -8.46%. The viability in assay [4] was 1.73% (active); in assay [5], 1.58% (active). Further, the inhibition in assay [6] was 0.76%. For the same molecule, the RAM network inhibition in assay [7] was 0.78%.
For `Cc1cc2c3nonc3ccc2n1-c1ccccc1`, the values for the growth inhibition in assay [1] and in assay [2] were -16.1% and -15%, respectively. Besides, in assay [3], the viability increase is -2.59%. Also, the viability in assay [4] is 83%; in assay [5], 86%. In addition, the inhibition in assay [6] was 0.9%. For the same molecule, in assay [7], the RAM network inhibition was 6.15%.
On to `COC(=O)c1ccc(/C=N/n2cnnc2)cc1`, for which the growth inhibition in assay [1] is -10.3%; in assay [2] it was -20%. The viability increase in assay [3] was -1.44%. Also, the viability in assay [4] is 101%; in assay [5], 89.3%. Further, in assay [6], the inhibition is 0.79%. The RAM network inhibition in assay [7] is 4.48%.
As for `O=C(NCc1ccc(Cl)cc1)C1CCCN(S(=O)(=O)c2cnc[nH]2)C1` (stereo unspecified), the values for the growth inhibition in assay [1] and in assay [2] were 1.47% and -8.94%, respectively. The viability increase in assay [3] was 1.36%. Further, the viability in assay [4] was 106%; in assay [5], 92.4%. Further, the inhibition in assay [6] is 2.04%. Moreover, the RAM network inhibition in assay [7] was 1.09%.
Turning to `N#Cc1nc(-c2ccc(F)cc2)oc1NCc1ccccc1`, the growth inhibition is -11.9% in assay [1] and 2.85% in assay [2]. The viability increase in assay [3] was 0.89%. The viability was 105% in assay [4] and 95.7% in assay [5]. Moreover, the inhibition in assay [6] was 1.36%. In assay [7], the RAM network inhibition was 1.07%.
Consider `CCN1CCN(C(=O)c2cc3c(-c4ccc(Cl)cc4)nn(C)c3s2)CC1`, for which the results for the growth inhibition in assay [1] and in assay [2] were -4.23% and 16%, respectively. The viability increase in assay [3] was -7.68%. The viability in assay [4] is 38.5%; in assay [5] it was 52.7%. For the same molecule, the inhibition in assay [6] was 2.21%. In addition, in assay [7], the RAM network inhibition is 1.3%.
As for `O=C(NCc1cccs1)C1CCCN1S(=O)(=O)c1ccccc1F` (stereo unspecified), the values for the growth inhibition in assay [1] and in assay [2] were -2.45% and -6.33%, respectively. For the same molecule, the viability increase in assay [3] is -0.97%. Also, the results for the viability in assay [4] and in assay [5] were 102% and 90.7%, respectively. In assay [6], the inhibition was 0.91%. The RAM network inhibition in assay [7] is 2.5%.
As for `CC(=O)SCCC(=O)N1C(C)CCCC1C(=O)O` (stereo unspecified), the growth inhibition in assay [1] was -1.05%; in assay [2] it was -7.75%. Also, the viability increase in assay [3] is -0.97%. Besides, the values for the viability in assay [4] and in assay [5] were 95.9% and 102%, respectively. Moreover, the inhibition in assay [6] was 0.62%. Also, in assay [7], the RAM network inhibition is 5.78%.

The record behind these values is PubChem BioAssay.
